Data reported in PMC3253552 (Biochemical and Biophysical Research Communications, 2011).
Bridge positions count the residues as written; N and C are the ends. Square brackets hold non-standard residues; d marks the D form. Peptide text beside a SMILES is read from it. R8 = C=CCCCCCC[C@@](C)(N)C(=O)O; S5 = C=CCCC[C@](C)(N)C(=O)O

Experiments:
[1] = cited from earlier work
human ABCA1 = human ABCA1 (Homo sapiens, UniProt O95477); test: Cholesterol efflux from ABCA1 transfected BHK cells; format: cell-based; conditions: [3H] cholesterol, 18 h with peptide
[2] = CD spectroscopy of peptide helicity and thermostability; format: physicochemical; conditions: peptide 0.1 mg/mL in sodium phosphate buffer pH 7.4, 24°C
How it was run: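 Peptide at 0.1 mg/mL in sodium phosphate buffer, pH 7.4, in a quartz cuvette with 0.2 cm path length. Far-UV CD spectra were scanned from 185 to 240 nm at 24°C. Signal was normalised to mean residue ellipticity to estimate helical content. For thermostability, ellipticity was followed while temperature was raised from 10 to 90°C.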

pepsin = test: Peptide proteolysis by pepsin, loss of intact peptide by MALDI-TOF MS; format: in vitro ADME; conditions: for susceptibility to proteolysis by pepsin (in words): pepsin 0.5 μg/ml, 10% acetic acid pH 2, peptide 500 μg/ml, 37°C, MALDI-TOF MS; for remaining at 24 h, 500 μg/ml: pepsin, pH 2
chymotrypsin = test: Peptide proteolysis by chymotrypsin, loss of intact peptide by MALDI-TOF MS; format: in vitro ADME; conditions: pH 7

human ABCA1, sequence (O95477 whole entry): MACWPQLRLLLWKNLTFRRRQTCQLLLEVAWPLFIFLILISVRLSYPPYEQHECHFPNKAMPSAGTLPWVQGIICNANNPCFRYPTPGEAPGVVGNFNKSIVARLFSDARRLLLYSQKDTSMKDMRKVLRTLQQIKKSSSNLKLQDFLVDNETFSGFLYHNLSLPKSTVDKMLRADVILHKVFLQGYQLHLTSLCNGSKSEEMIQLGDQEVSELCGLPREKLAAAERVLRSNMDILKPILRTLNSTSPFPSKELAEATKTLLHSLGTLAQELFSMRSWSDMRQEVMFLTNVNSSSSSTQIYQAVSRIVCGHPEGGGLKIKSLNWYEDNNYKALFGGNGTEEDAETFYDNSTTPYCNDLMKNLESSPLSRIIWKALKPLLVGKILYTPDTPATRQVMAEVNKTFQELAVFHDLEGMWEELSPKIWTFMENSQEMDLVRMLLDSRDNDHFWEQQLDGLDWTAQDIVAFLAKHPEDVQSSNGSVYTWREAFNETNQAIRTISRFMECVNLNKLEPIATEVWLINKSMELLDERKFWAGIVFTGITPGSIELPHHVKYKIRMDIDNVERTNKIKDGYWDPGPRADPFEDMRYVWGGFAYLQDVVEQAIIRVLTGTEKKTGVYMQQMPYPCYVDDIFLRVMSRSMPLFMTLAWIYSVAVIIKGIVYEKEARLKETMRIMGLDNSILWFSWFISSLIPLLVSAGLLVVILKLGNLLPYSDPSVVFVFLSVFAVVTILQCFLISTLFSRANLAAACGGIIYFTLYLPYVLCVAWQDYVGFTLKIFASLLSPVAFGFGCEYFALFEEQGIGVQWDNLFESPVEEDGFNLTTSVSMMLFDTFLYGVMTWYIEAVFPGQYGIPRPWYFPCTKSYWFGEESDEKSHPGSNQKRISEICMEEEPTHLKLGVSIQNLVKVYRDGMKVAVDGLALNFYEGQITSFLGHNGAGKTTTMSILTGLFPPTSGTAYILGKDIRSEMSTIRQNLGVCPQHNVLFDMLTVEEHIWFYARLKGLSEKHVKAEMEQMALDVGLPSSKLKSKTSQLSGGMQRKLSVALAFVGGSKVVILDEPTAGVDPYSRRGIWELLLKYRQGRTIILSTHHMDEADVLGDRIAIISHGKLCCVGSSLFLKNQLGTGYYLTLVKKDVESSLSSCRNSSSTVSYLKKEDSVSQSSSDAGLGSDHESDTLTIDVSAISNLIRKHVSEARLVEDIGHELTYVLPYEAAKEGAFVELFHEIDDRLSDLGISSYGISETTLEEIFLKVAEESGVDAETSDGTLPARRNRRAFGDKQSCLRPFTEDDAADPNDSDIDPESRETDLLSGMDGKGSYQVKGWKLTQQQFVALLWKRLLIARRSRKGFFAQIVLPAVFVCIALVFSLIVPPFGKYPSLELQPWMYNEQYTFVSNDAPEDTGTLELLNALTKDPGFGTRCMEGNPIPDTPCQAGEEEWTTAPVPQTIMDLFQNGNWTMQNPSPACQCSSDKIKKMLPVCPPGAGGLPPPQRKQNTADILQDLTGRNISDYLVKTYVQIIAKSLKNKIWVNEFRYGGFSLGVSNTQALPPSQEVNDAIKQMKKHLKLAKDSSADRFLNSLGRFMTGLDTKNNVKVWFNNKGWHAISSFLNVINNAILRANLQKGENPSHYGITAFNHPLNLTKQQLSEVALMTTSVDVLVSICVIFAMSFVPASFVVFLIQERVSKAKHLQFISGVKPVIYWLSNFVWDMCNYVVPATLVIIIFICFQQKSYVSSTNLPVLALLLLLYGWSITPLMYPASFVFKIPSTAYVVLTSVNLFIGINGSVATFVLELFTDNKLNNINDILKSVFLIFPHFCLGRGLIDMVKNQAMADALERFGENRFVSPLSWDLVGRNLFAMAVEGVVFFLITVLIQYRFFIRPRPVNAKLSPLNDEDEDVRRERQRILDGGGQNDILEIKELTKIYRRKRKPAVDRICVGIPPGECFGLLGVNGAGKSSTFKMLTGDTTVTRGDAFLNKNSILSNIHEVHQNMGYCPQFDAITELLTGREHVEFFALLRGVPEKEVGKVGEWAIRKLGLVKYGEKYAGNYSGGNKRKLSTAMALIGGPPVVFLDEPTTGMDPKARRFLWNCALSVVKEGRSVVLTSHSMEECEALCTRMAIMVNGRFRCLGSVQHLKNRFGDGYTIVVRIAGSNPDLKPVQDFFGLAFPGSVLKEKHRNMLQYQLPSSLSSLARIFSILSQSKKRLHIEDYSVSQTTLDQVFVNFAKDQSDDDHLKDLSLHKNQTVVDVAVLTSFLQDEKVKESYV

increase in cholesterol efflux by the ABCA1 transporter compared to A10 (human ABCA1) [fold]	helicity in aqueous buffer at 24°C [2] [%]	susceptibility to proteolysis by pepsin (in words) (pepsin)	remaining at 24 h, 500 μg/ml (pepsin) [%]	remaining at 24 h, 500 μg/ml (chymotrypsin) [%]	Molecule	helicity when associated with lipids ([1]; apoA-I associated with lipids)	helicity in the lipid-free state ([1]; lipid-free apoA-I)
					apoA-I: full length apolipoprotein, the main protein on High Density Lipoproteins	over 67%	about 48%
> 10	62	resistant to proteolysis	0.4	0.6	CC(=O)N[C@H](C(=O)N[C@@H](CC(C)C)C(=O)N[C@@H](CC(=O)O)C(=O)N[C@@H](CO)C(=O)N[C@@H](Cc1ccccc1)C(=O)N[C@@H](CCCCN)C(=O)N[C@H](C(=O)N[C@@H](CO)C(=O)N[C@@]1(C)CCCC=CCCC[C@@](C)(C(=O)N[C@@H](CCC(=O)O)C(=O)N[C@@H](CCC(=O)O)C(=O)N[C@@H](Cc2ccc(O)cc2)C(=O)N[C@H](C(=O)N[C@@H](CCCCN)C(=O)N[C@@H](CCCCN)C(=O)N[C@@H](CC(C)C)C(=O)N[C@@H](CC(N)=O)C(=O)N[C@H](C(=O)N[C@@H](CCC(N)=O)C(N)=O)[C@@H](C)O)[C@@H](C)O)NC(=O)[C@H](C)NC(=O)[C@H](CO)NC(=O)[C@H](CC(C)C)NC1=O)C(C)C)C(C)C [S1A10] (Ac-VLDSFKVS[S5]LSA[S5]EEYTKKLNTQ-NH2; staple 9-13)		
> 10	97	resistant to proteolysis	12.2	3.8	CC(=O)N[C@H](C(=O)N[C@@H](CC(C)C)C(=O)N[C@@H](CC(=O)O)C(=O)N[C@@H](CO)C(=O)N[C@@H](Cc1ccccc1)C(=O)N[C@@H](CCCCN)C(=O)N[C@H](C(=O)N[C@@H](CO)C(=O)N[C@]1(C)CCCCCCC=CCCC[C@@](C)(C(=O)N[C@H](C(=O)N[C@@H](CCCCN)C(=O)N[C@@H](CCCCN)C(=O)N[C@@H](CC(C)C)C(=O)N[C@@H](CC(N)=O)C(=O)N[C@H](C(=O)N[C@@H](CCC(N)=O)C(N)=O)[C@@H](C)O)[C@@H](C)O)NC(=O)[C@H](CCC(=O)O)NC(=O)[C@H](CCC(=O)O)NC(=O)[C@H](CC(C)C)NC(=O)[C@H](C)NC(=O)[C@H](CO)NC(=O)[C@H](CC(C)C)NC1=O)C(C)C)C(C)C [S2A10] (Ac-VLDSFKVS[R8]LSALEE[S5]TKKLNTQ-NH2; staple 9-16)		
